An excerpt weighted towards active compounds, which were near 1.8% of everything screened.
Dynein transport = blocks dynein driven cargo transport along microtubules | z-score, hits read low | 220,000 tested, 0.47% active | 3617.4 mouse cells, GR-EGFP nuclear translocation imaging; test concentration mostly 20 µM; stimulated with dexamethasone, 1 µM; hits give low values | AID 1381;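 active means plate z-score of nuclear minus cytoplasmic receptor signal below a set negative limit, without overly bright fluorescence or cell loss, cut at about -3.5 in these data, passing the limit was not always enough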;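 further: z-score of nuclear minus cytoplasmic ring GR-EGFP intensity difference per well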
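Medium: Induction medium lacking tetracycline, stripped serum | Probe or stimulus: 1.0 µM final dexamethasone stimulus | Schedule: 48 h induction, then 1 h compound, then 30 min agonist, 37 °C | Signal: Automated 10x imaging of fixed Hoechst-stained cells | Evaluation: Per-cell GR-EGFP intensity, nucleus versus surrounding cytoplasmic ring, well-averaged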
L929 necroptosis = L929 zVAD cell death inhibition. viability rescue, % at 10 µM. L929 zVAD necroptosis rescue, ATP luminescence, 24 h; with zVAD 60 µM. 220,000 tested, 0.38% active;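 active means activation, scaled between plate controls, above about 75%, limit read from the data; inactive means activation under that limit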;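 further: 0% = zVAD with DMSO and 100% = DMSO alone without zVAD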
Mdm2 ligase inh = inhibitors of human Mdm2 E3 ubiquitin ligase | cell-based MDM2 ubiquitination luciferase reporter, 2 h; 0 = plate control, 100 = twice control, blank-subtracted | signal enhancement, % at 5 µM | 210,000 tested, 0.11% active | AID 1230;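 active means signal enhancement of 30% or more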;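 further: luminescence tracks abundance of the self-degrading MDM2-luciferase fusion protein; higher signal means inhibition of MDM2 E3 ligase activity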
Target sequence (Q00987 whole entry, looked up, the tested form may be a part): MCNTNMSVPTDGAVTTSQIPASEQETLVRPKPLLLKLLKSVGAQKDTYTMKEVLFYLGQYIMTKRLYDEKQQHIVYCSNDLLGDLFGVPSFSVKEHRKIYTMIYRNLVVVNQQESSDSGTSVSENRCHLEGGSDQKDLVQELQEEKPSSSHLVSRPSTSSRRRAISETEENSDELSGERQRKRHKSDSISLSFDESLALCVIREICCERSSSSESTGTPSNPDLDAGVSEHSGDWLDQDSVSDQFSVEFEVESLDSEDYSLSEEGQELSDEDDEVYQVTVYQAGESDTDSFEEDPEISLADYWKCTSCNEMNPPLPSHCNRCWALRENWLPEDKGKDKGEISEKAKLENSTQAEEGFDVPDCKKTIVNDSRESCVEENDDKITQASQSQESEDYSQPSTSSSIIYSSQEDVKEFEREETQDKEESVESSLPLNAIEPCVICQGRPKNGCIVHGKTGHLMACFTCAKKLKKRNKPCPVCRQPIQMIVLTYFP
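Assay system: stable mammalian line carrying autodegrading MDM2–luciferase fusion reporter; amount: 2000 cells seeded into each well; buffer or medium: DMEM; benchmarks: plate control and blank wells; signal: luciferase luminescence; timing: 2 h compound exposure at 37 °C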
Autophagy HCS = autophagy modulation, high-content screen; 190,000 tested, 0.98% active; MEF GFP-LC3 puncta imaging; test concentration mostly 10 µM; AID 463193; calls only at 10 µM (by protocol);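 active means percentage of spot-positive cells more than 3 SD above its plate mean, without a fluorescence outlier flag or 80% toxicity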;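 further: spot-positive cell cutoff set from DMSO-treated cells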
TNF necrop inh = TNF-alpha cell death inhibition in Jurkat FADD-/- cells. 220,000 tested, 0.068% active. activation (protection from cell death), % at 10 µM. Jurkat FADD-/- TNF necroptosis rescue, ATP luminescence, 24 h; 0 = TNF only, 100 = no-TNF cells;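 active means activation, meaning protection from cell death, of at least 50% relative to plate controls; inactive means activation below 50%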;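 further: necroptosis triggered by 40 ng/mL TNF-alpha added together with compound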
An asterisk follows results filed as active; i = inactive; . = not tested or not shown; + = active, no number.

SMILES | Dynein transport | L929 necroptosis | Mdm2 ligase inh | Autophagy HCS | TNF necrop inh
O=C(Nc1ccc(Cl)c(Cl)c1)Nc1ccc(N2CCCC2)c(S(=O)(=O)Nc2ccccc2Cl)c1 | 0.266 | 3.6 | -10.9 | i | -2.1
COc1ccccc1CCN=C(N)NS(=O)(=O)c1ccc(C)cc1 | -0.228 | 3.7 | -10.7 | + | -0.1
CC(Sc1n[nH]c(N)n1)C(=O)C12CC3CC(CC(C3)C1)C2 (stereo unspecified) | 1.42 | -0.5 | -18.6 | i | -1.9
Clc1ccc(/C=N/Nc2nnc(Cl)c3ccccc23)cc1 | 0.308 | 1.7 | -9.1 | + | -0.5
O=C(COc1ccc(Br)cc1)N/N=C1/SCC(=O)N1Cc1ccccc1 | -0.507 | 0.3 | 8.9 | i | 2.0
CCCN1C=CC(=CC=C(C#N)C#N)C=C1 | 0.655 | -0.6 | -10.8 | . | 0.8
CC[C@H](C)[C@@H]1NC(=O)c2cc([N+](=O)[O-])cc(I)c2SC[C@@H](C(N)=O)NC(=O)[C@H](CCCCN)NC1=O | 0.957 | 1.9 | . | i | 0.9
CC(Oc1ccc(Cl)cc1Cl)C(=O)Nc1ccc(N2CCN(C)CC2)cc1 (stereo unspecified) | 0.257 | 0.7 | 9.1 | + | -3.9
O=C(CN1CCOCC1)NN=C1CCCCCCCCCCC1 | -0.0934 | 0.8 | -4.3 | i | -0.1
Cc1ccc(OCCNC(=O)Cc2ccc(F)cc2)cc1 | 0.361 | 0.0 | . | i | -0.1
CCOc1ccc(OCCSc2nc3ccccc3c(=O)[nH]2)cc1 | -0.18 | 1.6 | -14.9 | i | -0.2
CC1(C(=O)Nc2ccccc2)Cc2ccccc2C(=O)O1 (stereo unspecified) | -1.11 | -0.5 | 3.8 | + | 0.3
COc1ccc(Cn2c(SCc3cc(C)ccc3C)nc3cc(OC)c(OC)cc3c2=N)cc1 | 1.53 | 6.4 | 1.1 | + | -25.5
CCOC(=O)c1ccc(N2C(=O)CC(Sc3nnc(C)s3)C2=O)cc1 (stereo unspecified) | -3.53* | 0.6 | -12.0 | i | -11.4
COc1ccc(/C=N/c2oc(C)c(C)c2C#N)c(OC)c1 | 1.15 | -0.2 | -7.2 | + | 0.8
CCOC(=O)N1CCC(NC(=O)c2cc3c(=O)[nH]c4ccccc4c3n2C)CC1 | -0.187 | -0.3 | -21.4 | i | 0.9
COc1ccc(-c2[nH]n(-c3ccc([N+](=O)[O-])cc3)c(=O)c2C=NCc2ccccc2)cc1 | -0.688 | 1.2 | -29.8 | + | -1.2
CN(C)C1=NC(=O)/C(=C\c2ccccc2)S1 | -0.349 | 2.4 | -2.5 | + | -0.9
Cc1cccc(C)c1NC(=O)CN(C)CC(=O)Nc1ccccc1Oc1ccccc1 | -0.762 | -0.3 | -15.3 | i | 1.4
Cn1c(N)c(C(=O)CCl)c(=O)n(Cc2ccccc2)c1=O | -5.95* | -2.2 | . | i | -17.7
C[C@]12CC[C@@H]3c4ccc(O)cc4CC[C@H]3[C@@H]1CC[C@@H]2OC(=O)CCC(=O)O | -0.537 | 1.5 | . | i | 2.3
FC(F)(F)c1ccc2c(c1)NCC1CCCN21 (stereo unspecified) | 0.523 | 0.8 | -10.3 | + | 0.5
COc1ccc(C(=O)Nc2cc(C(C)=O)c(C)oc2=O)cc1 | 0.288 | 1.1 | -11.9 | i | -0.6
Cc1cc([N+](=O)[O-])nn1Cc1ccccc1F | -0.496 | 90.6* | 1.5 | i | 94.6*
O=C(Nc1nc2ccc(S(=O)(=O)N3CCCC3)cc2s1)C1CCCCC1 | -1.03 | 0.1 | 1.2 | + | -7.4
SMILES | Dynein transport | L929 necroptosis | Mdm2 ligase inh | Autophagy HCS | TNF necrop inh
CCCOC(=O)c1cc(NC(=O)/C=C/c2ccccc2)ccc1O | -0.104 | 50.6 | -10.1 | i | 2.1
S=C(NCCN1CCOCC1)N/N=C/c1c2ccccc2cc2ccccc12 | 3.18 | -0.5 | -12.7 | + | -2.4
Cc1ccc(NC2(c3nnnn3-c3c(C)cccc3C)CCCCC2)cc1 | -0.912 | -0.4 | -0.9 | + | 1.2
O=C(NCc1cccnc1)c1ccc(COc2ccccc2Br)o1 | 1.55 | -0.5 | 9.4 | i | -3.2
COc1ccc(NC(=O)/C=N/O)cc1 | -0.49 | 5.0 | 1.8 | i | -0.8
Cc1ccc(C)c(NC(=O)C2CCCN2C(=O)NC2CCCCC2)c1 (stereo unspecified) | -0.766 | 42.5 | -6.7 | i | -0.4
COc1ccc(/C(O)=C/c2nc3ccccc3n(-c3ccccc3)c2=O)cc1 | -0.226 | -0.6 | -9.3 | + | -2.5
O=C1CCCC(=O)C1=C1SCCCS1 | 0.273 | 1.9 | -7.8 | i | 0.1
CCCCCCOc1ccc(/C=c2\s/c(=C(/C#N)C(=O)NCc3ccco3)n(-c3ccccc3)c2=O)cc1 | 2.64 | 0.7 | -3.2 | + | 0.7
Cc1ccc(S(=O)(=O)Nc2cccc3cccnc23)cc1 | 0.466 | 0.2 | -16.2 | + | -13.1
S=C(Nc1ccc(Cc2ccncc2)cc1)Nc1cccc(Cl)c1 | -0.786 | 2.2 | -5.4 | i | 0.2
COc1ccc(Nc2nc(N3CCCC3)nc3ccccc23)c(OC)c1 | -0.146 | 0.4 | 7.2 | + | -6.7
Cc1ccccc1NCc1nnc2n1CCCCC2 | -1.24 | 3.4 | -28.7 | i | 0.5
Cc1cccc2c(C(=O)Nc3ccc(Br)cc3)cc(-c3ccccn3)nc12 | -0.0313 | 1.3 | -11.8 | i | -0.4
CCOc1cc(C(=S)N2CCOCC2)ccc1OS(=O)(=O)c1ccccc1[N+](=O)[O-] | 0.298 | -0.6 | -0.2 | i | -0.5
c1ccc(-c2cn(-c3ccccc3)c3ncnc(N4CCCCC4)c23)cc1 | 0.713 | 0.3 | -1.3 | i | 0.2
CC(=O)Nc1ccc(S(=O)(=O)NC2(C(F)(F)F)C(=O)Nc3c2c(=O)[nH]c(=O)n3Cc2cccnc2)cc1 (stereo unspecified) | 0.147 | 0.3 | -8.7 | i | 0.2
O=C(CCNC(=O)Cn1ccc2ccccc2c1=O)NCc1ccccn1 | 0.707 | 0.7 | -3.8 | i | 0.1
FC(F)(F)c1ccccc1NC(=S)N1CCc2ccccc2C1 | -0.916 | 2.3 | -9.5 | + | -2.2
CCOc1cc(N2CCOCC2)c(OCC)cc1NC(=O)c1c(-c2ccccc2Cl)noc1C | 0.251 | 0.8 | -7.0 | i | 1.5
O=c1[nH]c(SCCOc2cccc3ccccc23)nc2ccccc12 | 0.137 | 3.3 | -3.2 | + | 0.8
Cn1c(=O)cc(OCC(=O)NCc2cccs2)c2ccccc21 | -0.327 | 4.3 | 35.3* | i | -0.3
COCCN1C(=O)/C(=C/c2ccc(N3CCCC3)cc2C)SC1=S | -2.12 | -0.7 | -17.2 | + | -4.8
